The values that follow come from paper PMC4392893 (Cancer chemotherapy and pharmacology, 2014).

Broadly, the GI50 is the concentration that inhibits growth by half. A word on the half-life: it is how long it takes for the measured level to halve. Higher therefore signals slow decline. The term Cmax denotes the highest concentration seen after dosing. A word on the AUC: it is the area under the concentration-time curve, a measure of exposure. A low value points to less exposure. By Tmax is commonly meant the time at which the peak concentration occurs. As a reminder, the Vd is the apparent volume that relates the amount in the body to the concentration in plasma or blood. A higher Vd goes with extensive tissue distribution. What is called clearance is the volume of plasma or blood freed of the substance per unit of time.

The test system of data set [1] is osteoblastic differentiation and mineralization. The settings on record: in vitro, associated with Smad signaling; cited from earlier work.
The subject of data set [2] is SCC Tu212 xenograft tumors. The conditions noted are these: cited from earlier work.
Another data set relates to osteoclastogenesis. The conditions noted are these: in vitro; cited from earlier work.
A further data set deals with MiPaPc xenografts. The conditions noted are these: 10 and 20 mg/kg i.p., ref Manuscripts in preparation 2013; cited from earlier work.
The subject of the next data set is IKKβ. The settings on record: cited from earlier work.
The conditions of data set [3]: athymic nude mice, cited from earlier work.
The subject of a further data set is NF-kB pathway. The settings on record: mouse RAW264.7 macrophages; cited from earlier work.
Data set [4] has as its system HCT-116 human colon tumor xenograft. The settings on record: cited from earlier work.
For data set [5], the system named is NCI anti-cancer cell line screen. The conditions noted are these: read-out: Mean GI50; cited from earlier work.
Data set [6] can be described thus: EF-24 stability in dog plasma. It counts as in vitro ADME. The settings on record: for Half-life in plasma: dog plasma, 4°. The method, boiled down:
(§1)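 Test compound at 31.25 or 1000 nM was held in plasma at 4°C and 37°C for 24 h. Plasmas: mouse and rat from heparin-CPD blood, dog heparinised, human from healthy volunteers. Aliquots at 5, 15 and 30 min and 1, 2, 4, 6 and 24 h went into silanized tubes, were frozen at −20°C, then protein-precipitated with methanol. Samples were quantified by LC/MS/MS (m/z 312→149) against an internal standard. Half-lives were derived from loss over time.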

For data set [7], the system named is human α1-acid glycoprotein. The data set can be described thus: Binding to α1-acid glycoprotein by ultracentrifugation. The settings on record: α1-acid glycoprotein 1 mg/ml. A digest of the protocol:
(§2)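 Ultracentrifugation binding assay. Matrices were thawed mouse, rat, dog or human plasma, human serum albumin (40 mg/ml in PBS, pH 7.4) or α1-acid glycoprotein (1 mg/ml). Samples were incubated 30 min at 37°C, then spun at 90,000 rpm for 3 h at 4°C. Drug was measured by LC/MS/MS before and after spinning, with upper supernatant taken as unbound. Supernatant protein-free status was confirmed by DC protein assay. Binding was calculated from percent recovered.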

Data set [8] in a line: EF-24 stability in human plasma. It counts as in vitro ADME. The conditions noted are these: for half-life at 31.25 nM / half-life at 1000 nM: human, plasma, Half-life in plasma. A digest of the protocol:
as §1

Data set [9] is described as follows: Light sensitivity during assay development. It is filed as physicochemical. The settings on record: second peak prevented by aluminum foil or amber vials.
Data set [10] can be described thus: EF-24 stability in mouse plasma. It is filed as in vitro ADME. The settings on record: for Half-life in plasma: mouse plasma, 4°. A digest of the protocol:
as §1

Data set [11] can be described thus: NADPH-dependent metabolism in human liver microsomes. It is filed as in vitro ADME. The settings on record: 10 μM, 120 minutes (Fig 4 legend). The method, boiled down:
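Pooled human liver microsomes came from livers unsuitable for transplantation. They were preincubated 2 min in 100 mM potassium phosphate (pH 7.4), 5 mM MgCl2 ± 1.0 mM NADPH at 37°C. Reactions were started with test compound (10 µM) at 0.2–1 mg/ml protein and ran 120 min. NADPH-free incubations served as controls. Reactions were quenched with ice-cold methanol (2:1), and remaining drug was quantified by LC/MS/MS.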
In general terms: Liver microsomes are a subcellular fraction often used to study metabolism.

Another data set has as its target human serum albumin (Homo sapiens, UniProt P02768). As to the kind of experiment: Binding to human serum albumin by ultracentrifugation. The settings on record: human serum albumin 40 mg/ml in phosphate buffered saline, pH 7.4. A digest of the protocol: as §2
Data set [12] can be described thus: EF-24 stability in rat plasma. It is filed as in vitro ADME. The settings on record: for Half-life in plasma: 4°. A digest of the protocol: as §1
Data set [13] in a line: Pharmacokinetics in male CD2F1 mice. It counts as in vivo, mouse. The conditions noted are these: for Bioavailability: by comparison of AUC values. A digest of the protocol:
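Male CD2F1 mice (19–26 g) received 10 mg/kg in D5W:DMSO (9:1) by tail-vein i.v., i.p. or oral gavage. Cardiac-puncture blood was drawn under methoxyflurane, two mice per time point, at 3–240 min (i.v.) or 3–480 min (i.p., oral). Plasma was analysed by LC/MS/MS. Half-life came from compartmental and AUC/CL from noncompartmental analysis of mean concentrations, bioavailability from AUC ratios. Urine was pooled over 24 h after 25 or 32 mg/kg i.v.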

A short description of data set [14]: Partition ratio and stability in fresh mouse whole blood. It counts as in vitro ADME. The settings on record: 24-hour incubation in whole blood at 37°C. The method, boiled down:
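Fresh mouse whole blood (heparin in citrate-phosphate-dextrose) was spiked in silanized amber vials and kept on ice or at 37°C for 24 h. On ice, aliquots were taken at 0, 5, 15, 30, 60, 120 and 240 min. Red cells were pelleted at 10,000 rpm for 3 min, and plasma was frozen at −20°C before LC/MS/MS. For partitioning, equal amounts (3.9–2000 nM) went into plasma and whole blood.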

A short description of data set [15]: NADPH-dependent metabolism in mouse liver microsomes. It is filed as in vitro ADME. The settings on record: 10 μM, 15-minute incubation. The method, boiled down:
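Liver microsomes came from male CD2F1 mice, untreated or given phenobarbital (80 mg/kg) or 3-methylcholanthrene (20 mg/kg) i.p. for 3 days. Microsomes were isolated on day 4 by differential centrifugation. Test compound at 10 µM was incubated at 37°C with 0.2–1 mg/ml protein, 1.0 mM NADPH, 5 mM MgCl2 and 100 mM potassium phosphate, pH 7.4, for 15 min. Controls lacked NADPH. Reactions were stopped with ice-cold methanol, and remaining drug was measured by LC/MS/MS.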

Setting [16] is: 10 mg/kg, intraperitoneal, male CD2F1 mice.
[17] abbreviates: 10 mg/kg, oral, male CD2F1 mice.
The mark [18] stands for this setting: male, CD2F1, mouse, plasma, ip, 10 mg/kg.
Setting [19] is: male, CD2F1, mouse, plasma, iv, 10 mg/kg.
Where [20] appears, read: male, CD2F1, mouse, plasma, po, 10 mg/kg.

Like-named read-outs stand apart in the source and are kept apart here.

Sequence of human serum albumin (P02768 25-609): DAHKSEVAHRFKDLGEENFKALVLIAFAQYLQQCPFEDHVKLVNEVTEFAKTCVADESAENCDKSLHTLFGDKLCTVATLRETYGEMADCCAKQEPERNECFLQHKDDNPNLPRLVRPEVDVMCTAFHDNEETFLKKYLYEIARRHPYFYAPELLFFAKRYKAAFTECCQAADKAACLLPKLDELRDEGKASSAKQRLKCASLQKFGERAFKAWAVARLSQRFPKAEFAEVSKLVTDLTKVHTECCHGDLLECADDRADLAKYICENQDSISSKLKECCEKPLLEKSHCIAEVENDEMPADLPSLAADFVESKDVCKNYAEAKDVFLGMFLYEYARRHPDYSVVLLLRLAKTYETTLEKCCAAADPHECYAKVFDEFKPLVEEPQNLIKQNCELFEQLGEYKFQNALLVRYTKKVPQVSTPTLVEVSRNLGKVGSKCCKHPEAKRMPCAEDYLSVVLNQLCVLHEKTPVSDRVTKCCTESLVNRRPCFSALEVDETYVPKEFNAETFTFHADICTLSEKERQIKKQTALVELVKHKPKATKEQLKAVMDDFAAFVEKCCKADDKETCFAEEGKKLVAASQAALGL

Take `CN1C/C(=C\c2ccccn2)C(=O)/C(=C/c2ccccn2)C1` [UBS-109]: the “Effect on osteoblastic differentiation and mineralization” value in data set [1] is “unique stimulatory effect”. The Effect on xenografts result is “dose response” in data set [2] (50, 100 and 150 mg/kg p.o., ref Manuscripts in preparation 2013); “dose response” in the data set on MiPaPc xenografts. Besides, the “Effect on osteoclastogenesis as compared with curcumin” value in the data set on osteoclastogenesis is given as “suppressive effect”.

For `O=C1C(=Cc2ccccn2)CNCC1=Cc1ccccn1` [EF31, 3,5-Bis(2-pyridinylmethylidene)-4piperidone], in the data set with IKKβ, the “Fold more effective inhibition of IKKβ vs. EF24” value is listed as ~ 65 fold. In addition, the “Average AUC(0-∞)” value is given as 3386 h x ng mL^−1 in data set [3] (15 mg/kg i.p.) and 7769 h x ng mL^−1 in data set [3] (25 mg/kg i.p.). Moreover, the “Fold more potent blocker of NF-kB pathway activity than EF24” value in the data set on NF-kB pathway is reported as 7 fold. The “Fold more potent blocker of NF-kB pathway activity than curcumin” value in the data set on NF-kB pathway is listed as more than 10 fold. Besides, in [2] (15 and 25 mg/kg i.p.), the “Effect on xenograft tumors” value is listed as “dose-response”. Besides, the “Effect on osteoclastogenesis as compared with curcumin” value in the data set with osteoclastogenesis is “suppressive effect”.

Consider `CC(=O)O.O=C1C(=Cc2ccccc2F)CNCC1=Cc1ccccc1F` [EF-24, 3,5-bis[(2-fluorophenyl)methylene]-4-piperidinone acetate], for which the “Tumor growth in vivo” value in data set [4] (dose of 200 μg/kg) is “inhibited tumor growth”. The “Growth of HCT-116 human colon tumor xenograft” value in [4] (mice, little apparent toxicity, no reference given) is given as “potent growth inhibition”. For the same molecule, the 50% growth inhibitory concentration (GI50) in data set [5] is 700 nM. The Half-life in plasma result is “Stable” in [6] (31.25 nM); “Stable” in [6] (1000 nM); “Stable” in data set [10] (31.25 nM); “Stable” in [10] (1000 nM); “Stable” in data set [12] (rat plasma, 31.25 nM); “Stable” in data set [12] (rat plasma, 1000 nM). The half-life in [6] (dog, plasma) was 2100 min; in data set [10] (mouse, plasma), 660 min; in data set [13] (male, CD2F1, mouse, plasma, ip, 10 mg/kg, t1/2z, intraperitoneal, male CD2F1 mice), approximately 200 min; in data set [13] (male, CD2F1, mouse, plasma, iv, 10 mg/kg, t1/2z (terminal elimination half-life), male CD2F1 mice), 73.6 min; in data set [13] (male, CD2F1, mouse, plasma, iv, 10 mg/kg, t1/2β, male CD2F1 mice) it was 5.4 min; in data set [13] (male, CD2F1, mouse, plasma, po, 10 mg/kg, t1/2z, male CD2F1 mice), approximately 200 min. In addition, the half-life at 31.25 nM in data set [6] (dog, plasma) was 2160 min; in data set [8] (4°), 3.5 days; in data set [8] (37°), 3.29 days; in data set [10] (mouse, plasma) it was 720 min; in data set [12] (rat, plasma), 3000 min. The half-life at 1000 nM in data set [6] (dog, plasma) is 1980 min; in data set [8] (4°), 4.17 days; in data set [8] (37°), 2.42 days; in data set [10] (mouse, plasma), 600 min; in data set [12] (rat, plasma), 2.75 days. For the same molecule, the Percent bound in data set [7] is recorded as less than 20%; on human serum albumin, 95-100%. Also, the Stability in plasma entry in data set [8] (24-hour period) is “stable”; in data set [12] (rat plasma, 24-hour period), “stable”. Besides, in data set [9], the Stability to light entry was “light sensitivity”. The “EF-24 consumed by NADPH-dependent metabolism” value in data set [11] is more than 70%; in [15] (liver microsomes from 3MC-pretreated mice) it was 54%; in data set [15] (liver microsomes from PB-pretreated mice), 41%; in [15] (liver microsomes from untreated mice), 40%. In addition, the “Time of secondary peak concentration” value in data set [13] (10 mg/kg, i.p., male CD2F1 mice, plasma) was determined as 360 min. The molecule further returned a Peak plasma concentration in data set [13] (10 mg/kg, i.v., male CD2F1 mice) of 2.5 µM. Further, the Bioavailability in data set [13] (10 mg/kg, intraperitoneal) is on record as 34.7%; in data set [13] (10 mg/kg, oral) it was 60.1%. Besides, the values for the t1/2z in data set [13] (setting [16]) and in data set [13] (setting [17]) were 219 min and 177 min, respectively. For the same molecule, the t1/2α stood at 8.9 min in data set [13] (setting [16]); 0.4 min in data set [13] (10 mg/kg, intravenous, male CD2F1 mice); 3.3 min in data set [13] (setting [17]). Besides, the highest concentration (Cmax) in data set [13] (10 mg/kg, intraperitoneal, male CD2F1 mice, plasma) worked out at 833 nM; in data set [13] (10 mg/kg, oral, male CD2F1 mice, plasma) it was 882 nM; in data set [13] (male, CD2F1, mouse, plasma, iv, 10 mg/kg, Cmax, male CD2F1 mice) it was 2490 nM. The AUC in data set [13] (setting [18]) was 0.346 µM·h; in data set [13] (setting [19]) it was 0.996 µM·h; in data set [13] (setting [20]), 0.599 µM·h. In addition, the Tmax in data set [13] (setting [18]) is 3 min; in [13] (setting [19]), 2.7 min; in data set [13] (setting [20]) it was 3 min. Also, the Vd in [13] (setting [19]) was found to be 4.85 L/kg. For the same molecule, in [13] (setting [19]), the clearance is 482 mL/min/kg. Also, in [13] (mice administered 25 mg/kg or 32 mg/kg intravenously), the “EF-24 in 24-hour pooled urine” value is “not detected”. The “Stability in whole blood” value in data set [14] is reported as “Multi-exponential loss”.
